# Source: publication PMC6018302 (Chemical Science, 2016)
# Legend:
# [1] = tested on: pUC19 plasmid DNA; assay: Thermal; type: binding; conditions: pUC19, phosphate buffer, 37 °C, 24 h, up to 5 : 1 BP : MC ratio
# [2] = reference value, CD3OD; cited from earlier work
# [3] = Singlet oxygen quantum yield by 1274 nm emission in CD3OD; type: physicochemical; conditions: 450 nm excitation, under air, 298 K
# [4] = Photosubstitution quantum yield under blue light; type: physicochemical; conditions: blue light irradiation 450 nm, in water
# [5] = Dark stability in aqueous and DMSO solutions; type: physicochemical
# Outline: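 Test compound solutions in D2O or DMSO were kept in the dark, with DMSO also held at –20 °C, and monitored over time. Chloride effect in aqueous solution was probed by adding NaCl up to 0.15 M.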
# [6] = tested on: A549 cells; assay: Cell fractionation and ruthenium uptake by ICP-MS; type: cell-based, human
# Outline: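 A549 cells were exposed to test compound for 6 h in the dark, then harvested. Cytosol, membrane, nuclei and cytoskeleton fractions were separated. Ruthenium in each fraction was quantified by ICP-MS.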
# [7] = tested on: pUC19 plasmid DNA; assay: Photoinduced binding to plasmid DNA, agarose gel; conditions: pUC19, 50 : 1 BP : MC, λirr = 520 nm, 5–60 min
# Outline: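 pUC19 plasmid was mixed with test compound (50:1 BP:MC) and irradiated at 520 nm for 5, 15, 30, 45 or 60 min. Controls were dark and irradiated DNA alone and a dark 50:1 sample. Cisplatin was included as a reference. Agarose gel with lambda DNA marker; linear dimer, open circular and supercoiled forms were scored.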
# [8] = tested on: A549 cells; assay: Confocal microscopy of mitochondrial potential; type: cell-based, human; conditions: A549, TMRE and DRAQ5 staining, green light 75 J cm^–2
# [9] = Water solubility; type: physicochemical
# [10] = tested on: A431 and A549 cancer cells; type: cell-based, human; conditions: 520 nm, 75 J cm^–2, compared to the dark control; maximum
# Outline: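 Photo index is the ratio of dark EC50 to green-light EC50 (520 nm, 60 min, 75 J cm–2). Light was applied after 6 h or 24 h dark pre-incubation with test compound (37 °C, 7% CO2). EC50 is the concentration giving 50% viability loss versus untreated wells.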
# [11] = tested on: A549 cells; assay: Annexin V-FITC/propidium iodide flow cytometry; type: cell-based, human; conditions: A549, green light irradiation
# Outline: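 A549 cells were treated with test compound (1.5 μM or 10 μM, by complex) for 6 h in the dark. They then received 1 h green light (520 nm, 75 J cm–2) followed by 24 h dark incubation, or were kept dark throughout (31 h). Annexin V-FITC (525 nm) and propidium iodide (670 nm) were read by flow cytometry. Quadrants: lower left live, lower right apoptotic, upper left necrotic, upper right secondary necrotic.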
Compound,dark thermal DNA binding [1],quantum yield of 1O2 generation (Φref) [2] [%],quantum yield of 1O2 generation (Φ1O2) [3] [%],photosubstitution quantum yield (ΦPS) [4] [%],"dark stability of DMSO solution ([5]; DMSO, –20 °C)","stability of Ru–S bond with dmso ligand ([5]; aqueous or DMSO solutions, 298 K)",hydrolysis of chloride ligand ([5]; upon dissolution in deionized water or D2O),"preference for the membrane fraction (intracellular distribution) ([6]; A549, 6 h in the dark at EC50 concentration, cell fractionation)","total uptake (ruthenium) ([6]; A549, 6 h in the dark at concentration corresponding to the EC50 value, ICP-MS) [ng/10^6 cells]",photoinduced DNA binding [7],effect of light irradiation on mitochondria and nuclear DNA [8],solubility in water [9],photo-indices (increase in cytotoxicity after green light vs dark) [10],type of cell death (photocytotoxicity) [11]
"N.N.[Cl][Pt][Cl] [Cisplatin, cis-diamineplatinum(II) dichloride, reference compound]",typical DNA binding results,,,,,,,,,,,,,
[Cl][Ru][Cl].c1ccc(-c2ccccn2)nc1.c1ccc(-c2ccccn2)nc1.c1ccc(-c2ccccn2)nc1 [[Ru(bpy)3]Cl2],,73,,,,,,,,,,,,
[Ru(biqbpy)(dmso)Cl]Cl [[1]Cl],negligible binding,,1.3,0.3,stable in the dark at –20 °C for at least six months,remained stable,immediately hydrolysed,strong,16,significant retardation of the SC form,diminished the mitochondrial membrane potential and induced chromosomal condensation,water-soluble,up to 22,apoptosis without any sign of necrosis
